Data: ChEMBL document CHEMBL4004879, “Synthesis of extended conjugated indolyl chalcones as potent anti-breast cancer, anti-inflammatory and antioxidant agents” (Bioorg Med Chem Lett, 2017)
Structures can show the parent of a compound that is named as a salt.

What was measured:
MCF7 = experiment: Cytotoxicity against human MCF7 cells after 48 hrs by SRB assay; assay type: functional; settings: MCF7, 48 h; for CC50: read-out: LC50 (the source's name)
In short: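 MCF-7 cells grown in RPMI-1640 with 10% FCS at 37 °C, 5% CO2. Cells with >97% viability (trypan blue) seeded and grown one day, then exposed to several concentrations for 48 h, in triplicate. Fixed with TCA at 4 °C for 1 h, stained with 0.4% SRB, bound dye dissolved in 0.01 M Tris pH 10.4, OD read at 540 nm. GI50 obtained by regression; TGI and LC50 from Ti/Tz.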

[1] = Antiinflammatory activity assessed as inhibition of heat-induced egg albumin denaturation at 1 mM after 15 mins relative to control; assay type: functional
In short: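 Egg albumin from fresh hen's egg (0.4 ml) in PBS pH 6.4 with test solution (1 mM), 10 ml total; water as control. Incubated 37±2 °C for 15 min, then heated 70 °C for 5 min. After cooling, absorbance read at 660 nm against vehicle blank. Diclofenac sodium 1 mM as reference. % inhibition of denaturation calculated from test and control absorbances.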

[2] = Antioxidant activity assessed as inhibition of DPPH radical generation at 1 mM after 30 mins relative to control; assay type: functional
In short: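 1 ml of compound (1 mM) mixed with 3.0 ml DPPH (0.5 mmol/L in methanol). Absorbance at 517 nm after 30 min at 37 °C. % scavenging = (A control − A sample)/A control × 100, with control being DPPH alone. Ascorbic acid as standard; mean of two replicates.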

[3] = Antioxidant activity assessed as inhibition of nitric oxide radical generation at 1 mM using sodium nitroprusside after 150 mins by Griess assay relative to control; assay type: functional
In short: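 NO generated from 1 ml 10 mM sodium nitroprusside mixed with 1 ml of 1 mM compound in phosphate buffer (0.2 M, pH 7.4). Incubated 25 °C for 150 min, then mixed with 1.0 ml Griess reagent (1% sulphanilamide, 0.1% naphthylethylenediamine dichloride, 2% phosphoric acid). Absorbance read at 546 nm; % inhibition from control and sample absorbances. Ascorbic acid standard; mean of two replicates.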

[4] = Antioxidant activity assessed as inhibition of superoxide radical generation at 1 mM after 5 mins by NBT reduction assay relative to control; assay type: functional
In short: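 1 ml NBT solution ([…]), 1 ml NADH ([…]) and 1 ml compound (1 mM) mixed, all in phosphate buffer pH 7.4. Reaction started with 1 ml PMS ([…]), then incubated 25 °C for 5 min. Absorbance at 560 nm against blank; % inhibition from control and sample absorbances. Ascorbic acid standard; mean of two replicates.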

[5] = (§1) Cytotoxicity against African green monkey Vero cells after 48 hrs by SRB assay; assay type: cell-based; settings: chlorocebus sabaeus, Vero cells
Vero = experiment: as §1; assay type: cell-based; settings: chlorocebus sabaeus, vero, 48 h

Row | Structure (SMILES) | GI50 (MCF7) [µM] | TGI (MCF7) [µM] | CC50 (MCF7) [µM] | inhibition [1] [%] | inhibition [2] [%] | inhibition [3] [%] | inhibition [4] [%] | GI50 at 48 h [5] [µM] | LC50 (Vero) [µM] | TGI (Vero) [µM]
1 | COc1ccc(/C(Cl)=C/C=C(\C#N)C(=O)c2c[nH]c3ccc(OC)cc23)cc1 | 87.1 | > 100 | > 100 | 79.5 | 16.7 | 41.6 | 60.7 |  |  | 
2 | O=C1O[C@H]([C@@H](O)CO)C(O)=C1O |  |  |  |  | 44.2 | 42.6 | 74.1 |  |  | 
3 | COc1cc(/C(Cl)=C/C=C(\C#N)C(=O)c2c[nH]c3ccccc23)cc(OC)c1OC | 4 | 94.3 | > 100 | 86.2 | 21.1 | 73.3 | 59.1 | 16.2 | 54.2 | 35.9
4 | COc1ccc(/C(Cl)=C/C=C(\C#N)C(=O)c2c[nH]c3ccccc23)cc1 | 47.3 | > 100 | > 100 | 80.2 | 23.4 | 76.9 | 61.3 |  |  | 
5 | COc1cccc2c1C(=O)c1c(O)c3c(c(O)c1C2=O)C[C@@](O)(C(=O)CO)C[C@@H]3O[C@H]1C[C@H](N)[C@H](O)[C@H](C)O1 [DOXORUBICIN HYDROCHLORIDE] | < 0.1 | 11 | 97.1 |  |  |  |  | 19 | 52.6 | > 10
6 | COc1ccc2[nH]cc(C(=O)/C(C#N)=C/C=C(\Cl)c3ccc(OC)c(OC)c3)c2c1 | 44.9 | > 100 | > 100 | 87.2 | 34.2 | 74.2 | 58.2 |  |  | 
7 | COc1cc(/C(Cl)=C/C=C(\C#N)C(=O)c2c(C)[nH]c3ccccc23)cc(OC)c1OC | < 0.1 | 83.7 | > 100 | 80.7 | 14.5 | 74.2 | 58.2 | 12.4 | 68.3 | 42.6
8 | O=C(O)Cc1ccccc1Nc1c(Cl)cccc1Cl |  |  |  | 90.2 |  |  |  |  |  | 
9 | COc1ccc(/C(Cl)=C/C=C(\C#N)C(=O)c2c(C)[nH]c3ccccc23)cc1OC | 29.6 | 93 | > 100 | 79.8 | 22.4 | 75.8 | 66.4 | 11.8 | 65.9 | 41.1
10 | N#C/C(=C\C=C(/Cl)c1ccc(Br)cc1)C(=O)c1c[nH]c2ccc(Br)cc12 | > 100 | > 100 | > 100 | 90.8 | 15.8 | 67.5 | 83.6 |  |  | 
11 | COc1ccc(/C(Cl)=C/C=C(\C#N)C(=O)c2c[nH]c3ccccc23)cc1OC | 44.2 | > 100 | > 100 | 85.3 | 15.8 | 75 | 63.6 |  |  | 
12 | COc1ccc2[nH]cc(C(=O)/C(C#N)=C/C=C(\Cl)c3cc(OC)c(OC)c(OC)c3)c2c1 | 39.2 | > 100 | > 100 | 84.4 | 46 | 68.3 | 50 | 9.5 | 45.2 | 12.1
13 | Cc1[nH]c2ccccc2c1C(=O)/C(C#N)=C/C=C(\Cl)c1ccc(Br)cc1 | 73.9 | 73.8 | > 100 | 85.3 | 15.8 | 78.3 | 69.1 |  |  | 
14 | COc1ccc2[nH]cc(C(=O)/C(C#N)=C/C=C(\Cl)c3ccc(Br)cc3)c2c1 | 79.9 | > 100 | > 100 | 88.1 | 40.8 | 76.7 | 54.5 |  |  | 
15 | COc1ccc(/C(Cl)=C/C=C(\C#N)C(=O)c2c[nH]c3ccc(Br)cc23)cc1OC | 31.9 | > 100 | > 100 | 21.1 | 11.8 | 57.5 | 80.9 | 8.2 | 51.8 | 38.4
16 | N#C/C(=C\C=C(/Cl)c1ccc(Br)cc1)C(=O)c1c[nH]c2ccccc12 | 72.5 | 81.5 | > 100 | 38.5 | 18.4 | 76.7 | 65.5 |  |  | 
17 | COc1ccc(/C(Cl)=C/C=C(\C#N)C(=O)c2c[nH]c3ccc(Br)cc23)cc1 | 80.3 | > 100 | > 100 | 78.2 | 15.6 | 56.2 | 62.2 |  |  | 
18 | COc1ccc(/C(Cl)=C/C=C(\C#N)C(=O)c2c(C)[nH]c3ccccc23)cc1 | 56.7 | > 100 | > 100 | 83.1 | 34.2 | 74 | 63.1 |  |  | 
19 | COc1cc(/C(Cl)=C/C=C(\C#N)C(=O)c2c[nH]c3ccc(Br)cc23)cc(OC)c1OC | 30.8 | 96.5 | > 100 | 90.8 | 26.3 | 36.7 | 50 | 7.6 | 41.5 | 22.1
